# Measured values: ChEMBL document CHEMBL5058577, “EUbOPEN Chemogenomics Library 2 (Multiplex)” (2022)
# System: HEK-293T
# Assay: Multiplex assay against HEK293T
# Assay type: toxicity, cell-based
# Settings: human
# Outline: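 On a CQ1 microscope at 37°C and 5% CO2, live cells were imaged after compound addition. They had been stained at seeding with Hoechst33342, BioTracker Green Microtubule Cytoskeleton Dye, MitoTracker Red and Annexin V Alexa Fluor 680. CellPathfinder machine-learning gating assigned cells to Hoechst high-intensity objects or normal cells, normal cells to healthy, pyknosed or fragmented nuclei, and pyknosed cells to mitotic or apoptotic. Tubulin, mitochondrial-mass and membrane-permeability phenotypes are per cents of healthy-nucleus cells.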
# [1] = 12 h, 1 µM, compound concentration 1 uM, replicate 1
# [2] = 12 h, 1 µM, compound concentration 1 uM, replicate 2
# [3] = 12 h, 10 µM, compound concentration 10 uM, replicate 1
# [4] = 12 h, 10 µM, compound concentration 10 uM, replicate 2
# [5] = 24 h, 1 µM, compound concentration 1 uM, replicate 1
# [6] = 24 h, 1 µM, compound concentration 1 uM, replicate 2
# [7] = 24 h, 10 µM, compound concentration 10 uM, replicate 1
# [8] = 24 h, 10 µM, compound concentration 10 uM, replicate 2
# [9] = 48 h, 1 µM, compound concentration 1 uM, replicate 1
# [10] = 48 h, 1 µM, compound concentration 1 uM, replicate 2
# [11] = 48 h, 10 µM, compound concentration 10 uM, replicate 1
# [12] = 48 h, 10 µM, compound concentration 10 uM, replicate 2
structure (smiles),measurement,setting,value
Cl.NCCc1ccc(O)c(O)c1 [DOPAMINE HYDROCHLORIDE],Population Apoptotic (%),[1],31%
same,Population Fragmented Nuclei (%),[1],6%
same,Population Healthy Nuclei (%),[1],77%
same,Population Hoechst High Intensity Objects (%),[1],10%
same,Population Membrane Permeable-Phenotype (%),[1],0%
same,Population Mitochondria Different-Phenotype (%),[1],54%
same,Population Mitotic Cells (%),[1],68%
same,Population Normal (%),[1],89%
same,Population Pyknosed Nuclei (%),[1],16%
same,Population Tubulin-Different-Phenotype (%),[1],36%
same,Total Cell Count,[1],324
same,Population Apoptotic (%),[2],54%
same,Population Fragmented Nuclei (%),[2],7%
same,Population Healthy Nuclei (%),[2],78%
same,Population Hoechst High Intensity Objects (%),[2],6%
same,Population Mitochondria Different-Phenotype (%),[2],58%
same,Population Mitotic Cells (%),[2],46%
same,Population Normal (%),[2],93%
same,Population Pyknosed Nuclei (%),[2],14%
same,Population Tubulin-Different-Phenotype (%),[2],18%
same,Total Cell Count,[2],372
same,Population Apoptotic (%),[3],46%
same,Population Fragmented Nuclei (%),[3],5%
same,Population Healthy Nuclei (%),[3],77%
same,Population Hoechst High Intensity Objects (%),[3],6%
same,Population Membrane Permeable-Phenotype (%),[3],0%
same,Population Mitochondria Different-Phenotype (%),[3],57%
same,Population Mitotic Cells (%),[3],53%
same,Population Normal (%),[3],93%
same,Population Pyknosed Nuclei (%),[3],17%
same,Population Tubulin-Different-Phenotype (%),[3],43%
same,Total Cell Count,[3],344
same,Population Apoptotic (%),[4],37%
same,Population Healthy Nuclei (%),[4],83%
same,Population Hoechst High Intensity Objects (%),[4],5%
same,Population Mitochondria Different-Phenotype (%),[4],51%
same,Population Mitotic Cells (%),[4],62%
same,Population Normal (%),[4],94%
same,Population Pyknosed Nuclei (%),[4],11%
same,Population Tubulin-Different-Phenotype (%),[4],23%
same,Total Cell Count,[4],413
same,Population Apoptotic (%),[5],44%
same,Population Fragmented Nuclei (%),[5],9%
same,Population Healthy Nuclei (%),[5],76%
same,Population Hoechst High Intensity Objects (%),[5],4%
same,Population Membrane Permeable-Phenotype (%),[5],1%
same,Population Mitochondria Different-Phenotype (%),[5],40%
same,Population Mitotic Cells (%),[5],55%
same,Population Normal (%),[5],95%
same,Population Pyknosed Nuclei (%),[5],13%
same,Population Tubulin-Different-Phenotype (%),[5],19%
same,Total Cell Count,[5],451
same,Population Apoptotic (%),[6],20%
same,Population Fragmented Nuclei (%),[6],8%
same,Population Healthy Nuclei (%),[6],85%
same,Population Hoechst High Intensity Objects (%),[6],5%
same,Population Membrane Permeable-Phenotype (%),[6],0%
same,Population Mitochondria Different-Phenotype (%),[6],46%
same,Population Mitotic Cells (%),[6],79%
same,Population Normal (%),[6],94%
same,Population Pyknosed Nuclei (%),[6],5%
same,Population Tubulin-Different-Phenotype (%),[6],11%
same,Total Cell Count,[6],478
same,Population Apoptotic (%),[7],39%
same,Population Fragmented Nuclei (%),[7],7%
same,Population Healthy Nuclei (%),[7],79%
same,Population Hoechst High Intensity Objects (%),[7],5%
same,Population Membrane Permeable-Phenotype (%),[7],0%
same,Population Mitochondria Different-Phenotype (%),[7],36%
same,Population Mitotic Cells (%),[7],60%
same,Population Normal (%),[7],94%
same,Population Pyknosed Nuclei (%),[7],12%
same,Population Tubulin-Different-Phenotype (%),[7],23%
same,Total Cell Count,[7],393
same,Population Apoptotic (%),[8],38%
same,Population Fragmented Nuclei (%),[8],9%
same,Population Healthy Nuclei (%),[8],83%
same,Population Mitochondria Different-Phenotype (%),[8],40%
same,Population Mitotic Cells (%),[8],61%
same,Population Pyknosed Nuclei (%),[8],7%
same,Population Tubulin-Different-Phenotype (%),[8],15%
same,Total Cell Count,[8],533
same,Population Apoptotic (%),[9],19%
same,Population Fragmented Nuclei (%),[9],14%
same,Population Healthy Nuclei (%),[9],78%
same,Population Hoechst High Intensity Objects (%),[9],4%
same,Population Membrane Permeable-Phenotype (%),[9],1%
same,Population Mitochondria Different-Phenotype (%),[9],23%
same,Population Mitotic Cells (%),[9],80%
same,Population Normal (%),[9],95%
same,Population Pyknosed Nuclei (%),[9],7%
same,Population Tubulin-Different-Phenotype (%),[9],14%
same,Total Cell Count,[9],785
same,Population Apoptotic (%),[10],23%
same,Population Fragmented Nuclei (%),[10],10%
same,Population Healthy Nuclei (%),[10],81%
same,Population Membrane Permeable-Phenotype (%),[10],0%
same,Population Mitochondria Different-Phenotype (%),[10],20%
same,Population Mitotic Cells (%),[10],76%
same,Population Tubulin-Different-Phenotype (%),[10],7%
same,Total Cell Count,[10],638
same,Population Apoptotic (%),[11],30%
same,Population Fragmented Nuclei (%),[11],14%
same,Population Healthy Nuclei (%),[11],79%
same,Population Hoechst High Intensity Objects (%),[11],3%
same,Population Membrane Permeable-Phenotype (%),[11],0%
same,Population Mitochondria Different-Phenotype (%),[11],24%
same,Population Mitotic Cells (%),[11],70%
same,Population Normal (%),[11],96%
same,Population Pyknosed Nuclei (%),[11],6%
same,Population Tubulin-Different-Phenotype (%),[11],13%
same,Total Cell Count,[11],660
same,Population Apoptotic (%),[12],17%
same,Population Fragmented Nuclei (%),[12],12%
same,Population Healthy Nuclei (%),[12],83%
same,Population Hoechst High Intensity Objects (%),[12],1%
same,Population Mitochondria Different-Phenotype (%),[12],17%
same,Population Mitotic Cells (%),[12],82%
same,Population Normal (%),[12],98%
same,Population Pyknosed Nuclei (%),[12],4%
same,Population Tubulin-Different-Phenotype (%),[12],7%
same,Total Cell Count,[12],859
